Reference: ChEMBL document CHEMBL4014350, “Alkoxyurea-Based Histone Deacetylase Inhibitors Increase Cisplatin Potency in Chemoresistant Cancer Cell Lines” (J Med Chem, 2017)

Legend:
CAL-27 [1] = test: Potentiation of 0.316 uM cisplatin-induced cytotoxicity against human CAL27 cells assessed as decrease in cell viability by measuring combination index at 1500 uM preincubated for 48 hrs followed by cisplatin treatment measured after 72 hrs by MTT assay; format: functional; conditions: in the assay text read “at 1500 nM” for “at 1500 uM”
Outline: (§1)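 Cal27 and cisplatin-resistant Cal27CisR cells were preincubated with the HDAC inhibitor for 48 h, then given cisplatin in combination. Viability was read by MTT after 72 h. The combination index was computed by the Chou–Talalay method: CI > 1 is antagonism, CI = 1 is additive, and CI < 0.9 is synergism. Points with fraction affected below 0.20 were flagged.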

CAL-27 [2] = test: Potentiation of 0.5 uM cisplatin-induced cytotoxicity against human CAL27 cells assessed as decrease in cell viability by measuring combination index at 1500 uM preincubated for 48 hrs followed by cisplatin treatment measured after 72 hrs by MTT assay; format: functional; outline: as §1
CAL-27 [3] = test: Potentiation of 1 uM cisplatin-induced cytotoxicity against human CAL27 cells assessed as decrease in cell viability by measuring combination index at 900 uM preincubated for 48 hrs followed by cisplatin treatment measured after 72 hrs by MTT assay; format: functional
Outline: (§2)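 HDAC inhibitor was added 48 h before cisplatin, then cells were exposed to cisplatin for 72 h and viability was read by MTT assay. Combination index was computed by the Chou–Talalay method: CI > 1 is antagonism, CI = 1 additive, CI < 0.9 synergism. Points with fraction affected below 0.20 were flagged.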

CAL-27 [4] = test: Potentiation of 1 uM cisplatin-induced cytotoxicity against human CAL27 cells assessed as decrease in cell viability by measuring combination index at 2000 uM preincubated for 48 hrs followed by cisplatin treatment measured after 72 hrs by MTT assay; format: functional; conditions: in the assay text read “at 2000 nM” for “at 2000 uM”; outline: as §1
CAL-27 [5] = test: Potentiation of 2 uM cisplatin-induced cytotoxicity against human CAL27 cells assessed as decrease in cell viability by measuring combination index at 1000 uM preincubated for 48 hrs followed by cisplatin treatment measured after 72 hrs by MTT assay; format: functional; conditions: in the assay text read “at 1000 nM” for “at 1000 uM”; outline: as §2
CAL-27 [6] = test: Potentiation of 2 uM cisplatin-induced cytotoxicity against human CAL27 cells assessed as decrease in cell viability by measuring combination index at 1500 uM preincubated for 48 hrs followed by cisplatin treatment measured after 72 hrs by MTT assay; format: functional; conditions: in the assay text read “at 1500 nM” for “at 1500 uM”; outline: as §2
[7] = molecular target: T1, Histone deacetylase 1/6 (Homo sapiens) (UniProt Q13547+Q9UBN7); test: Inhibition of HDAC1/HDAC6 in human Cal27CisR cells assessed as potentiation of 1 uM cisplatin-induced cytotoxicity by measuring combination index at 900 uM preincubated for 48 hrs followed by cisplatin treatment measured after 72 hrs by MTT assay; format: cell-based
T1 sequence (Q13547 whole entry, looked up): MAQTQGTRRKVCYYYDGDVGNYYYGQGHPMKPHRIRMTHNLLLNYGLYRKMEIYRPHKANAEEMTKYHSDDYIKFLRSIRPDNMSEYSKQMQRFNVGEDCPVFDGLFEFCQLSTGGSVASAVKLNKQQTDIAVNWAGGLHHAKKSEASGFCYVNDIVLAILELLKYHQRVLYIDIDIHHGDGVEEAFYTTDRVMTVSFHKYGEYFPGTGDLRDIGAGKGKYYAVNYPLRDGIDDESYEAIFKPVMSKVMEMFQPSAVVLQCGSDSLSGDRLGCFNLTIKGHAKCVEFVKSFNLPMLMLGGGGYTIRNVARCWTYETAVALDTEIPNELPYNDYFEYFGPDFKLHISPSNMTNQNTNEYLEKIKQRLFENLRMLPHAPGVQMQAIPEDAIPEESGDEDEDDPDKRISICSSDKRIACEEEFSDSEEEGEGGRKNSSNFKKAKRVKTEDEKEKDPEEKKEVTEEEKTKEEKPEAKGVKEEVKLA
T1 sequence (Q9UBN7 whole entry, looked up): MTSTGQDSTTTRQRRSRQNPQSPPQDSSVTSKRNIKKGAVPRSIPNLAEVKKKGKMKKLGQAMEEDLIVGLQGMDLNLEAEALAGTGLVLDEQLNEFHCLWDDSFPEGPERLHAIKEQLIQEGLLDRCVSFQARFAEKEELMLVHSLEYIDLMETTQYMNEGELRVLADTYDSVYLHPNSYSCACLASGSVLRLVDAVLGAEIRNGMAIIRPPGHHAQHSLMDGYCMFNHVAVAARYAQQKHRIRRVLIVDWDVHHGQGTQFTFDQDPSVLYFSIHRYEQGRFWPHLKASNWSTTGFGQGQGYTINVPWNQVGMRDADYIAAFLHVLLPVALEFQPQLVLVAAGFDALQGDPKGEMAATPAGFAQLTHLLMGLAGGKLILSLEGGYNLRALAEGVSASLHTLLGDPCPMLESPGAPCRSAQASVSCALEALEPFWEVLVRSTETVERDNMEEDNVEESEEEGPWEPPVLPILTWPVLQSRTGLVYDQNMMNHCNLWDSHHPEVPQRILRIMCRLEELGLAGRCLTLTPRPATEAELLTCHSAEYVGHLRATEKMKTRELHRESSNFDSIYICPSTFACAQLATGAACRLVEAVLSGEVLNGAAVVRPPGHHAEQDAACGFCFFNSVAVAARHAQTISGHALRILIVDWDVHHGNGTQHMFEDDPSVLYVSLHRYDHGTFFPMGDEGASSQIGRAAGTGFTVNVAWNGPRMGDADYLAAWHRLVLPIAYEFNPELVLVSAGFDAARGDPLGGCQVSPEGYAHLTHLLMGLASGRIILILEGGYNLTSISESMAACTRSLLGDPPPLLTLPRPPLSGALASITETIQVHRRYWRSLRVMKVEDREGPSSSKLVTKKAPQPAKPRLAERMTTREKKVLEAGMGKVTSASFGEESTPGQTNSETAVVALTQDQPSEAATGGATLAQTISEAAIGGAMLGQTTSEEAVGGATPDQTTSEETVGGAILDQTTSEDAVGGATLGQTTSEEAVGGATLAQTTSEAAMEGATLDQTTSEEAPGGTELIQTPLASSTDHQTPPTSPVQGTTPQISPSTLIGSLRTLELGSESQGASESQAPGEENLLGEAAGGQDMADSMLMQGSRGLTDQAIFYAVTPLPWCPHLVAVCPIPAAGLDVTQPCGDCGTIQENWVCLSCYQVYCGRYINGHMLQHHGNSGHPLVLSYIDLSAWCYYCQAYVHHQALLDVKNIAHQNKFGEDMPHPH
Outline: (§3)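 Cal27CisR cells preincubated 48 h with the HDAC inhibitor, then exposed to cisplatin for 72 h. Viability read by MTT. Combination index calculated by the Chou–Talalay method: CI > 1 antagonism, CI = 1 additive, CI < 0.9 synergism. Points with fraction affected below 0.20 are flagged. Values are the mean of three experiments.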

[8] = molecular target: T1, Histone deacetylase 1/6 (Homo sapiens); test: Inhibition of HDAC1/HDAC6 in human Cal27CisR cells assessed as potentiation of 1 uM cisplatin-induced cytotoxicity by measuring combination index at 1500 uM preincubated for 48 hrs followed by cisplatin treatment measured after 72 hrs by MTT assay; format: cell-based; outline: as §3
[9] = molecular target: T1, Histone deacetylase 1/6 (Homo sapiens); test: Inhibition of HDAC1/HDAC6 in human Cal27CisR cells assessed as potentiation of 5 uM cisplatin-induced cytotoxicity by measuring combination index at 900 uM preincubated for 48 hrs followed by cisplatin treatment measured after 72 hrs by MTT assay; format: cell-based; outline: as §1
[10] = molecular target: T1, Histone deacetylase 1/6 (Homo sapiens); test: Inhibition of HDAC1/HDAC6 in human Cal27CisR cells assessed as potentiation of 10 uM cisplatin-induced cytotoxicity by measuring combination index at 900 nM preincubated for 48 hrs followed by cisplatin treatment measured after 72 hrs by MTT assay
[11] = molecular target: T1, Histone deacetylase 1/6 (Homo sapiens); test: Inhibition of HDAC1/HDAC6 in human Cal27CisR cells assessed as potentiation of 20 uM cisplatin-induced cytotoxicity by measuring combination index at 2000 nM preincubated for 48 hrs followed by cisplatin treatment measured after 72 hrs by MTT assay
CAL-27 [12] = test: Potentiation of 0.5 uM cisplatin-induced cytotoxicity against human CAL27 cells assessed as decrease in cell viability by measuring combination index at 200 uM preincubated for 48 hrs followed by cisplatin treatment measured after 72 hrs by MTT assay; format: functional; outline: as §1
CAL-27 [13] = test: Potentiation of 1 uM cisplatin-induced cytotoxicity against human CAL27 cells assessed as decrease in cell viability by measuring combination index at 100 uM preincubated for 48 hrs followed by cisplatin treatment measured after 72 hrs by MTT assay; format: functional; conditions: in the assay text read “at 100 nM” for “at 100 uM”; outline: as §1
CAL-27 [14] = test: Potentiation of 5 uM cisplatin-induced cytotoxicity against human CAL27 cells assessed as decrease in cell viability by measuring combination index at 200 uM preincubated for 48 hrs followed by cisplatin treatment measured after 72 hrs by MTT assay; format: functional; conditions: in the assay text read “at 200 nM” for “at 200 uM”; outline: as §2
CAL-27 [15] = test: Potentiation of 5 uM cisplatin-induced cytotoxicity against human CAL27 cells assessed as decrease in cell viability by measuring combination index at 400 uM preincubated for 48 hrs followed by cisplatin treatment measured after 72 hrs by MTT assay; format: functional; conditions: in the assay text read “at 400 nM” for “at 400 uM”; outline: as §2
[16] = molecular target: T1, Histone deacetylase 1/6 (Homo sapiens); test: Inhibition of HDAC1/HDAC6 in human Cal27CisR cells assessed as potentiation of 3.16 uM cisplatin-induced cytotoxicity by measuring combination index at 100 uM preincubated for 48 hrs followed by cisplatin treatment measured after 72 hrs by MTT assay; format: cell-based; outline: as §3
[17] = molecular target: T1, Histone deacetylase 1/6 (Homo sapiens); test: Inhibition of HDAC1/HDAC6 in human Cal27CisR cells assessed as potentiation of 10 uM cisplatin-induced cytotoxicity by measuring combination index at 300 uM preincubated for 48 hrs followed by cisplatin treatment measured after 72 hrs by MTT assay; format: cell-based; outline: as §3
[18] = molecular target: T1, Histone deacetylase 1/6 (Homo sapiens); test: Inhibition of HDAC1/HDAC6 in human Cal27CisR cells assessed as potentiation of 10 uM cisplatin-induced cytotoxicity by measuring combination index at 400 uM preincubated for 48 hrs followed by cisplatin treatment measured after 72 hrs by MTT assay; format: cell-based; outline: as §3
[19] = molecular target: T1, Histone deacetylase 1/6 (Homo sapiens); test: Inhibition of HDAC1/HDAC6 in human Cal27CisR cells assessed as potentiation of 5 uM cisplatin-induced cytotoxicity by measuring combination index at 200 nM preincubated for 48 hrs followed by cisplatin treatment measured after 72 hrs by MTT assay
[20] = molecular target: T1, Histone deacetylase 1/6 (Homo sapiens); test: Inhibition of HDAC1/HDAC6 in human Cal27CisR cells assessed as potentiation of 20 uM cisplatin-induced cytotoxicity by measuring combination index at 100 nM preincubated for 48 hrs followed by cisplatin treatment measured after 72 hrs by MTT assay

| SMILES | CI (CAL-27 [1]) | CI (CAL-27 [2]) | CI (CAL-27 [3]) | CI (CAL-27 [4]) | CI (CAL-27 [5]) | CI (CAL-27 [6]) | CI [7] | CI [8] | CI [9] | CI [10] | CI [11] | CI (CAL-27 [12]) | CI (CAL-27 [13]) | CI (CAL-27 [14]) | CI (CAL-27 [15]) | CI [16] | CI [17] | CI [18] | CI [19] | CI [20] |
| --- | --- | --- | --- | --- | --- | --- | --- | --- | --- | --- | --- | --- | --- | --- | --- | --- | --- | --- | --- | --- |
| COc1cc(NC(=O)NOCCCCCC(=O)NO)c2ncccc2c1 | 0.82 | 0.74 | 0.54 | 0.75 | 0.41 | 0.6 | < 0.2 | 1 | 0.52 | 0.43 | 0.68 |  |  |  |  |  |  |  |  |  |
| COc1cc(NC(=O)NOCCCCCC(=O)NO)c2nccc(C)c2c1 |  |  |  |  |  |  |  |  |  |  |  | <0.2 | <0.2 | 0.29 | 0.29 | < 0.2 | 0.43 | 0.26 | < 0.2 | 0.73 |
| COc1cc(NC(=O)NOCCCCCC(=O)NO)c2nc(OC)cc(C)c2c1 |  |  |  |  |  |  |  |  |  |  |  | 0.96 | <0.2 | 0.22 | 0.36 | 0.89 | 0.18 | 0.16 | 0.38 | 0.34 |
